Assay results from paper PMC2773291 (Journal of medicinal chemistry, 2009).
Peptide text beside a SMILES is read from it. * marks the point of attachment. Pyropheophorbide(a) = C=Cc1c(C)c2cc3nc(c4c5[nH]c(cc6nc(cc1[nH]2)C(C)=C6CC)c(C)c5C(=O)C4)[C@@H](CCC(=O)*)[C@@H]3C; X1 = CCN(CC)c1ccc2nc3ccc(N=Nc4ccc(N(C)CCCC(=O)*)cc4)cc3[n+](-c3ccccc3)c2c1

What was measured:
[1] = system: HEK-mFAP tumor; test: Mouse xenograft in vivo imaging and ex vivo validation, HEK-mFAP tumor; parameters: species or system nude mice
Method in brief: (§1)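 Athymic female nude mice carried 1 × 10^7 FAP-transfected HEK293 cells on the left flank and 1 × 10^7 vector cells on the right, or FAP cells on both flanks. After 3 weeks (tumors 5–10 mm) mice received 4 days of low-fluorescence diet and ketamine/acepromazine anaesthesia. Probe (25 nmol in 30 μL aqueous, 2 μL DMSO, 0.5 μL Tween 80) was injected intratumorally at several sites. Imaging before and at intervals to 24 h used ex 650 nm, em ≥700 nm, 200 ms exposure; signal normalised to exposure time and ROI area.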

[2] = target: dipeptidyl peptidase IV (DPPIV) (Homo sapiens, UniProt P27487); test: Stability of FAP-PPB toward DPPIV; conditions: FAP-PPB 1 nmol in 1 mL 20mM TRIS pH 7.5, PPB:DPPIV = 228:1, 37 °C
Sequence of dipeptidyl peptidase IV (DPPIV) (P27487 29-766 limits assumed, species assumed): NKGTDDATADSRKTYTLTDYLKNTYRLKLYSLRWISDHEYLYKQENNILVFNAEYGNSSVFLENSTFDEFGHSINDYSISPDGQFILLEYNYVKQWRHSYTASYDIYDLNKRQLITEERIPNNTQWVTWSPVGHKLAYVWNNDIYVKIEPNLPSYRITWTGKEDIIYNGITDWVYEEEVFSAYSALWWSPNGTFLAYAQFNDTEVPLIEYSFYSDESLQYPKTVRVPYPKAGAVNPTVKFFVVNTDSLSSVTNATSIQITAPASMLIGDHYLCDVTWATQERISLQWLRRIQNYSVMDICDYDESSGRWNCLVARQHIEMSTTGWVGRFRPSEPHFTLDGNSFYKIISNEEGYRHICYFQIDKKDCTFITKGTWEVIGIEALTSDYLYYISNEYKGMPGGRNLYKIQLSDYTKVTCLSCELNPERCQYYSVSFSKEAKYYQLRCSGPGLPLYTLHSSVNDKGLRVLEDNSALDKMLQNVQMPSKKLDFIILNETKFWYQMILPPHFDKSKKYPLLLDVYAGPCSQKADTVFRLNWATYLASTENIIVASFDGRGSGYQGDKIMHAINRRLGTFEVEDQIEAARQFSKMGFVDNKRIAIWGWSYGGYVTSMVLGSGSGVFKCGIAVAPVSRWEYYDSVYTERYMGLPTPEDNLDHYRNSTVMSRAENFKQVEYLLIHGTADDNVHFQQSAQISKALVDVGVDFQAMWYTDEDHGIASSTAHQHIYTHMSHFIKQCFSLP

[3] = system: HEK-mFAP and HEK-Vector cells; test: Flow cytometric studies, HEK-mFAP versus HEK-Vector cells; assay type: cell-based, human; conditions: 6.25 μM
Method in brief: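 Transfected HEK293 lines (murine FAP or empty vector) seeded at about 7 × 10^5 cells/well for 2 days, then kept overnight in FBS-free DMEM. Probe diluted in this conditioned medium to 6.25 μM and applied 1, 2, 4, 6 or 24 h at 37°C. Cells were centrifuge-washed three times, fixed in 2% paraformaldehyde for 10 min, and read by flow cytometry (ex 633 nm, em 660–690 nm; 10000 cells). Three independent experiments.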

[4] = system: HEK-Vector tumor; test: Mouse xenograft in vivo imaging and ex vivo validation, HEK-Vector tumor; parameters: species or system nude mice
Method in brief: as §1

[5] = system: tumor site; test: Tumor accumulation after intravenous tail-vein injection; assay type: in vivo
[6] = system: HEK-mFAP cells (FAP+); test: HPLC-MS of culture media after incubation with HEK-mFAP cells; assay type: cell-based, human; conditions: for cleavage in culture media of HEK-mFAP cells (HPLC-MS): media after incubation for the confocal study, 25 μM, 6 h
Method in brief: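 Probe-containing FAP-expressing HEK293 culture media were collected after incubation and analysed by HPLC-MS for cleaved probe. One set came from flow cytometry (6.25 μM in FBS-free DMEM, up to 24 h, 37°C). The other came from confocal work (25 μM, 6 h, 37°C).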

[7] = system: HEK-mFAP cells (FAP+); test: Confocal microscopic studies, HEK-mFAP cells; assay type: cell-based, human; conditions: 25 μM, 6 h, 37°C, FBS-free medium
Method in brief: (§2)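 HEK293 stably expressing full-length wild-type murine FAP, grown in DMEM with 10% FBS, 2 mM L-glutamine and G418 200 μg mL−1. Cells seeded at 1.5 × 10^4/well for 2 days, then kept overnight in FBS-free DMEM. Probe was diluted in this conditioned medium to 25 μM and applied 6 h at 37°C, 5% CO2. Cells were fixed in 3% formaldehyde (20 min, dark), DAPI-mounted, and imaged confocally (405 and 633 nm lasers).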

[8] = target: T1, murine FAP (mFAP) (Mus musculus, UniProt P97321); test: Activation of FAP-PPB by murine FAP in buffer; assay type: biochemical
T1 sequence (P97321 26-761 limits assumed): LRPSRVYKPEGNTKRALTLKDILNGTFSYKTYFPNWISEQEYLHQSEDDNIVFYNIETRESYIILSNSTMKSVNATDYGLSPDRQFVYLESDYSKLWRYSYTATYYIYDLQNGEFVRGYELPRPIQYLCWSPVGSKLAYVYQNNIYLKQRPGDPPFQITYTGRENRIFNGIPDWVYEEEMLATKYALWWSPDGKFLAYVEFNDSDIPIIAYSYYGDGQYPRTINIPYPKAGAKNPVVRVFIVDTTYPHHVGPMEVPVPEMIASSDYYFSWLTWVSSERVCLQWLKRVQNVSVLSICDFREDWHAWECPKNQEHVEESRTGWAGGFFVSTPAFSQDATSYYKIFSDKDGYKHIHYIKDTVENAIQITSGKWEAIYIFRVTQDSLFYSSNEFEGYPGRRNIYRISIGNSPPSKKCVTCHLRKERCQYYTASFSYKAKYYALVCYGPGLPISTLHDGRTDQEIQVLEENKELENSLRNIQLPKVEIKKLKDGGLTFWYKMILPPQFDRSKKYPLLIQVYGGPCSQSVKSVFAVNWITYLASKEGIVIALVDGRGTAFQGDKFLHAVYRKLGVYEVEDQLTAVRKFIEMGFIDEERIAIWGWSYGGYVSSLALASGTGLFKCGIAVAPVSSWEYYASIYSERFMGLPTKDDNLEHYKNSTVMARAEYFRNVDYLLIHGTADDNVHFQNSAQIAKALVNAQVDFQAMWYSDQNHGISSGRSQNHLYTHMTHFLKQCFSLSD
Method in brief: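 In-house expressed, purified murine FAP (2 μg) incubated with probe (1 nmol, predissolved in 2.5 μL DMSO plus 0.5 μL Tween 80, then 1 mL 0.12 M NaCl/0.12 M TRIS, pH 7.37); probe:enzyme about 50:1. Fluorescence followed in real time at 37°C (ex 650 nm, em 675 nm). Cleavage also tracked by HPLC-MS every 30 min until complete.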

[9] = system: HT29 tumor (FAP on stromal fibroblasts); test: HT29 mouse xenograft in vivo imaging and frozen-section microscopy; parameters: species or system nude mouse
[10] = target: T2, mFAP (Mus musculus, UniProt P97321); test: mFAP activity assay; assay type: biochemical, murine; conditions: 37°C
T2 sequence (P97321 26-761 limits assumed): T1 sequence (P97321 26-761 limits assumed)
Method in brief: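 Probe at 0.1, 0.3, 0.5, 0.7, 1, 2 and 6 μM (predissolved in 2.5 μL DMSO plus 0.5 μL Tween 80, then 1 mL 0.12 M NaCl/0.12 M TRIS, pH 7.37) was incubated with murine FAP (2 μg) at 37°C. Fluorescence was read continuously (ex 650, em 675 nm). After 1 h, 10 μg enzyme was added and reading continued 2 h. Triplicates were run. Vmax, Km, kcat and kcat/Km came from nonlinear Michaelis-Menten fits of initial rates (10% substrate depleted).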

[11] = system: HEK-Vector cells; test: In vitro photocytotoxicity; assay type: cell-based, human; conditions: for photocytotoxicity toward HEK-Vector cells in the presence of light: FAP-PPB 8 μM, FAP-PP 4 μM, 2D-FAP-PPB 8 μM, 2 J cm^−2, MTT
[12] = system: HEK-mFAP cells; test: In vitro photocytotoxicity; assay type: cell-based, human; conditions: for photocytotoxicity toward HEK-mFAP cells in the presence of light: FAP-PPB 8 μM, FAP-PP 4 μM, 2D-FAP-PPB 8 μM, 2 J cm^−2, MTT
[13] = system: HEK-Vector cells (FAP−); test: Confocal microscopic studies, HEK-Vector cells; assay type: cell-based, human; conditions: 25 μM, 6 h, 37°C, FBS-free medium
Method in brief: as §2, with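 “carrying empty vector,” for “expressing full-length wild-type murine FAP,”, “hygromycin B” for “G418”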

[14] = Quenching efficiency measurements; assay type: physicochemical; conditions: FAP-PP quenched by free BHQ3 in DMSO; slope of linear Stern-Volmer plot
Method in brief: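 Unquenched peptide-photosensitizer (1 μM in DMSO) was mixed with varying concentrations of free BHQ3 quencher. Fluorescence was corrected using absorbance at the excitation and emission wavelengths. Data were fitted to F0/F = 1 + KSV[Q], and KSV was taken from the slope of the Stern-Volmer plot.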

[15] = 10 micron frozen sections, 24 h post-injection
[16] = tumor homogenized, DMSO extract, 24 h post-injection of 25 nmol intra-tumor

For `C=Cc1c(C)c2cc3nc(c4c5[nH]c(cc6nc(cc1[nH]2)C(C)=C6CC)c(C)c5C(=O)C4)[C@@H](CCC(=O)N[C@H](C(=O)N[C@@H](CO)C(=O)NCC(=O)N1CCC[C@H]1C(=O)N[C@@H](CC(N)=O)C(=O)N[C@@H](CCC(N)=O)C(=O)N[C@@H](CCC(=O)O)C(=O)N[C@@H](CCC(N)=O)C(=O)N[C@@H](CCCCNC(=O)CCCN(C)c1ccc(N=Nc2ccc4nc5ccc(N(CC)CC)cc5[n+](-c5ccccc5)c4c2)cc1)C(N)=O)[C@@H](C)O)[C@@H]3C` [FAP-PPB, Pyro-TSGPNQEQK(BHQ3)] ({Pyropheophorbide(a)}-TSGPNQEQK(X1)-NH2; C-terminus assumed), the “time to activation of FAP-PPB in tumor” value ([1]; 25 nmol intra-tumor injection, in vivo fluorescence imaging) was at most 5 min, the “Pyro fluorescence in HEK-mFAP tumor frozen sections (confocal)” value [1, 15] was “strong Pyro’s fluorescence signal” and the “HPLC analysis after incubation with DPPIV” value ([2]; 2 h, HPLC-MS) was “only a single peak corresponding to the intact FAP-PPB”. The “fluorescence intensity change on incubation with DPPIV” value ([2]; over 2 h) was “No significant increase in fluorescence intensity”, the “dark toxicity (distribution and shape of cells in flow cytometry)” value ([3]; 1 to 24 h, both cell lines, no light) was “does not have dark toxicity to both cell lines” and the “fluorescence intensity in HEK-mFAP cells compared to HEK-Vector cells” value ([3]; flow cytometry, 1 h incubation) was “about 8 fold”. The “Pyro fluorescence in HEK-Vector tumor frozen sections (confocal)” value [4, 15] was “very weak signal”, the “fluorescence signal in HEK-Vector tumor relative to HEK-mFAP tumor” value ([4]; 24 h post injection, fluorescence intensity per exposure time at tumor site) was “about half” and the “cleavage in HEK-Vector tumor extract (HPLC-MS)” value [4, 16] was “no cleavage was observed”. The “accumulation at the tumor site” value [5] was “no selective accumulation”, the “FAP-PPB cleaved in media after incubation with HEK-mFAP cells” value ([6]; 6.25 μM, 24 h incubation, HPLC-MS, data not shown) was “approximately 70%” and the “cleavage in culture media of HEK-mFAP cells (HPLC-MS)” value [6] was “two peaks corresponding to fragments Pyro-TSGP and NQEQK-BHQ3 were identified”. The “intracellular fluorescence in HEK-mFAP cells (confocal)” value [7] was “bright intracellular fluorescence signal”, the “time to complete cleavage by mFAP” value ([8]; HPLC-MS every 30 min, PPB:FAP about 50:1, TRIS buffer pH 7.37, 37°C) was 4 h and the “fluorescence increase on complete cleavage by mFAP” value ([8]; TRIS buffer pH 7.37, 37°C, complete fluorescence restoration) was 200 fold. The “in vivo fluorescence in HT29 tumor” value ([9]; 25 nmol intra-tumor injection, left flank) was “strong fluorescence signal was observed immediately and it lasted for 24 h”, the “Pyro fluorescence in HT29 tumor frozen section (confocal)” value ([9]; after in vivo imaging) was “bright Pyro’s fluorescence signals within both cancer cells and fibroblasts” and the “specificity constant (kcat/Km)” value [10] was 29200 M⁻¹ s⁻¹. The “cytotoxicity toward HEK-Vector cells in the absence of light” value ([11]; 8 μM, 24 h, MTT) was “non-cytotoxic in the absence of light”, the “photocytotoxicity toward HEK-Vector cells in the presence of light” value [11] was “not in the HEK-Vector cells” and the “cytotoxicity toward HEK-mFAP cells in the absence of light” value ([12]; 8 μM, 24 h, MTT) was “non-cytotoxic in the absence of light”. For the same compound, the “cell viability of HEK-mFAP cells with light” value ([12]; 8 μM, 24 h incubation, 670 nm laser, 130 mW cm^−2, 2 J cm^−2, MTT) was 55%, the “photocytotoxicity toward HEK-mFAP cells in the presence of light” value [12] was “significant photocytotoxicity” and the “intracellular fluorescence in HEK-Vector cells (confocal)” value [13] was “minimal fluorescence signal”.

For Pyro-TSGPNQEQK [FAP-PP], the “Stern-Volmer quenching constant (KSV)” value [14] was 5.3 × 10^4 mol^−1dm^3 and the “photocytotoxicity toward HEK-Vector cells in the presence of light” value [11] was “could kill both cell lines”.

In the case of Pyro-TSGpnQEQK(BHQ3) [2D-FAP-PPB], the “cleavage in HEK-mFAP tumor extract (HPLC-MS)” value [1, 16] was “little non-specific cleavages”, the “cleavage in culture media of HEK-mFAP cells (HPLC-MS)” value [6] was “no cleavage was observed” and the “intracellular fluorescence in HEK-mFAP cells (confocal)” value [7] was “no significant fluorescence”. For the same compound, the “photocytotoxicity toward HEK-Vector cells in the presence of light” value [11] was “essentially non-cytotoxic”, the “photocytotoxicity toward HEK-mFAP cells in the presence of light” value [12] was “essentially non-cytotoxic” and the “intracellular fluorescence in HEK-Vector cells (confocal)” value [13] was “no significant fluorescence”.
